# Measured values from ChEMBL document CHEMBL1122761, “Beta 1-selective adrenoceptor antagonists. 3. 4-Azolyl-linked phenoxypropanolamines” (J Med Chem, 1984).
# Columns and labels:
# [1] = molecular target: Beta-1 adrenergic receptor (Rattus norvegicus) (UniProt P18090); assay: Inhibition of isoprenaline induced tachycardia in anaesthetised rats.; assay type: functional
# Outline: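 Pentobarbitone-anesthetized rats (75 mg/kg ip), bilaterally vagotomized, tracheal cannula. Isoprenaline given via right femoral vein; carotid blood pressure and tachograph heart rate recorded. Test compound injected 5 min after isoprenaline, cumulative doses up to 2 mg/kg. ED50 (50% reduction of control isoprenaline response) with 95% confidence limits by linear regression of log dose-response.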
# [2] = molecular target: Adrenergic receptor beta (Rattus norvegicus) (UniProt P18090+P10608+P26255); assay: Beta agonist activity against heart rate in rats; assay type: functional, tissue-based
# Outline: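 Rats anesthetized with pentobarbitone sodium (75 mg/kg ip) and reserpinized 20-24 h earlier (5 mg/kg ip). Single iv doses into tail vein, up to 20 animals. Blood pressure and heart rate recorded; ED30 = dose giving 30 beats/min heart-rate rise, with 95% confidence limits from log dose-response linear regression.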
# [3] = molecular target: Beta-2 adrenergic receptor (Rattus norvegicus) (UniProt P10608); assay: Beta-2 adrenergic receptor antagonism in rats anesthetized with pentobarbitone sodium (75 mg/kg ip)
# Beta-2 adrenergic receptor (Rattus norvegicus), sequence (P10608 whole entry, looked up): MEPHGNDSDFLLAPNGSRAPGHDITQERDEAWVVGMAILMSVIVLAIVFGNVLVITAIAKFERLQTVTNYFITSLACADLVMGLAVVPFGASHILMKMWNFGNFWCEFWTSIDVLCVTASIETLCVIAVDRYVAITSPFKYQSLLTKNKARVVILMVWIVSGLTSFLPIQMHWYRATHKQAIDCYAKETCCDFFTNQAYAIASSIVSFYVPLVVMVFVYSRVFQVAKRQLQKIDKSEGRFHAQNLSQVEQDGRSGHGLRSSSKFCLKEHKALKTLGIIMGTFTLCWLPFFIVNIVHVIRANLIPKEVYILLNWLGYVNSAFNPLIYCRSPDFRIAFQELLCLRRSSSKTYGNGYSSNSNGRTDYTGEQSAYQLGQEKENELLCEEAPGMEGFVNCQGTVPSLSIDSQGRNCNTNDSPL
# [4] = Acid dissociation constant was determined; assay type: ADME
# [5] = molecular target: Beta-2 adrenergic receptor (Rattus norvegicus) (UniProt P10608); assay: Inhibition of isoprenaline induced […] response in anaesthetised rats.
# Beta-1 adrenergic receptor (Rattus norvegicus), sequence (P18090 whole entry, looked up): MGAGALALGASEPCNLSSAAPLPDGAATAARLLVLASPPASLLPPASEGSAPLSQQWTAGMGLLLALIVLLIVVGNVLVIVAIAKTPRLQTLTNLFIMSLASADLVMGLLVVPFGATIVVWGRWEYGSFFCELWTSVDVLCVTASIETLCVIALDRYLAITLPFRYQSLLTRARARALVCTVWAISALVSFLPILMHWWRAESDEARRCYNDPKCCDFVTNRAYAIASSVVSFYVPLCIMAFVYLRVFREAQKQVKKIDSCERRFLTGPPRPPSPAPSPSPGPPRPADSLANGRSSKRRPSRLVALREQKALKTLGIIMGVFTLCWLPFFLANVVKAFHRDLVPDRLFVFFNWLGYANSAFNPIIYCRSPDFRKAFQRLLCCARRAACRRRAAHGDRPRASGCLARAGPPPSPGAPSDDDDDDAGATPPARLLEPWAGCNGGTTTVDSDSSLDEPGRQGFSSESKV
Compound,ED50 [1],ED30 [2],ED50 [3],pKa [4],ED50 [5]
CC(C)NCC(O)COc1ccc(OCCn2nc3c(n2)CCCC3)cc1 (centres undefined),0.057 mg/kg,> 1 mg/kg,> 2 mg/kg,–,–
CC(C)NCC(O)COc1ccc(OCCCn2cncn2)cc1 (centres undefined),0.68 mg/kg,> 1 mg/kg,> 2 mg/kg,–,–
CC(C)NCC(O)COc1ccc(OCCn2cc(Cl)cn2)cc1 (centres undefined),0.024 mg/kg,0.194 mg/kg,0.523 mg/kg,< 0.6,–
CC(C)NCC(O)COc1ccc(Cn2ccnc2)cc1 (centres undefined),0.62 mg/kg,> 1 mg/kg,> 1 mg/kg,7.2,–
CC(C)NCC(O)COc1ccc(OCCCn2cccn2)cc1 (centres undefined),0.334 mg/kg,> 1 mg/kg,> 2 mg/kg,–,–
CC(C)NCC(O)COc1ccc(CCn2cncn2)cc1 (centres undefined),0.233 mg/kg,> 1 mg/kg,> 2 mg/kg,3.2,–
CC(C)NCC(O)COc1ccc(CCCn2cccn2)cc1 (centres undefined),0.783 mg/kg,> 1 mg/kg,> 2 mg/kg,–,–
CC(C)NCC(O)COc1ccc(OCn2cc(Cl)cn2)cc1 (centres undefined),0.004 mg/kg,0.007 mg/kg,–,< 0.6,2.43 mg/kg
CC(C)NCC(O)COc1ccc(OCn2nccn2)cc1 (centres undefined),0.011 mg/kg,0.019 mg/kg,–,< 1,> 2 mg/kg
CC(C)NCC(O)COc1ccc(CCn2ccnc2)cc1 (centres undefined),0.186 mg/kg,> 1 mg/kg,> 1 mg/kg,–,–
CC(C)NCC(O)COc1ccc(OCCn2nc3ccccc3n2)cc1 (centres undefined),0.05 mg/kg,> 1 mg/kg,0.988 mg/kg,–,–
CC(C)NCC(O)COc1ccc(OCCn2cc(-c3ccccc3)cn2)cc1 (centres undefined),0.16 mg/kg,> 1 mg/kg,> 2 mg/kg,–,–
CC(C)NCC(O)COc1ccc(OCCn2ncc3ccccc32)cc1 (centres undefined),0.263 mg/kg,> 1 mg/kg,> 2 mg/kg,–,–
CC(C)(C)NCC(O)COc1ccc(OCCn2cccn2)cc1 (centres undefined),0.067 mg/kg,0.154 mg/kg,1.04 mg/kg,–,–
CC(C)NCC(O)COc1ccc(Cn2cccn2)cc1 (centres undefined),0.598 mg/kg,> 1 mg/kg,> 2 mg/kg,–,–
CC(C)NCC(O)COc1ccc(OCCn2cnc3ccccc32)cc1 (centres undefined),0.687 mg/kg,> 1 mg/kg,> 2 mg/kg,–,–
CC(C)NCC(O)COc1ccc(CCn2cccn2)cc1 (centres undefined),0.209 mg/kg,> 1 mg/kg,> 2 mg/kg,2,–
CC(C)NCC(O)COc1ccc(OCn2ccnn2)cc1 (centres undefined),0.04 mg/kg,0.05 mg/kg,–,1.25,> 2 mg/kg
CC(C)NCC(O)COc1ccc(OCCn2ccnc2)cc1 (centres undefined),0.97 mg/kg,> 1 mg/kg,> 2 mg/kg,–,–
CC(C)NCC(O)COc1ccc(OCCn2cncn2)cc1 (centres undefined),0.17 mg/kg,> 1 mg/kg,> 2 mg/kg,3.2,–
CC(C)NCC(O)COc1ccc(OCCn2nccn2)cc1 (centres undefined),0.014 mg/kg,0.014 mg/kg,> 2 mg/kg,< 1,–
CC(C)NCC(O)COc1ccc(SCn2cccn2)cc1 (centres undefined),0.327 mg/kg,> 1 mg/kg,> 2 mg/kg,–,–
CC(C)NCC(O)COc1ccc(OCCn2nnc3ccccc32)cc1 (centres undefined),1.27 mg/kg,> 1 mg/kg,> 2 mg/kg,–,–
CC(C)NCC(O)COc1ccc(OCn2cccn2)cc1 (centres undefined),0.028 mg/kg,> 1 mg/kg,–,2,> 2 mg/kg
CC(C)NCC(O)COc1ccc(SCCn2cccn2)cc1 (centres undefined),0.128 mg/kg,> 1 mg/kg,> 2 mg/kg,–,–
CC(C)NCC(O)COc1ccc(OCCn2cccn2)cc1 (centres undefined),0.05 mg/kg,> 1 mg/kg,> 2 mg/kg,2,–
